HCT116 bCat-KO = beta-catenin-lacking colon tumor cell growth suppression; HCT116 beta-catenin knockout viability, CellTiter-Glo, 60 h; stronger effect = lower value; actives 1.5% (n = 140,000); viability, % at 10 µM;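 active = viability at or under a set limit, the compound median less 4 SD, cut at about 6% in these data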
Lung fibro prol = blocks proliferation of human lung fibroblasts; LL 47 human lung fibroblast viability, ATP luminescence; stronger effect = lower value; viability, % at 10 µM; actives 1.1% (n = 85,000); AID 719;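 active = viability at or below 50% in the single dose screen; inactive = viability above 50%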;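 also: compound exposure lasted 72 h before the ATP readout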
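Material: Human LL 47 lung fibroblast cells | Input: 1,150 cells/well | Buffer or medium: IMEM plus 15% FBS | Compound dosing: 0.1% DMSO in all compound wells | Times: Overnight cell rest, 72 h compound treatment at 37 °C | Signal: CellTiter-Glo luminescence measuring cellular ATP | Measure: % viability versus median cells-only luminescence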
HUVEC prolif 384 = blocks proliferation of human endothelial cells. HUVEC proliferation, CellTiter-Glo luminescence, 72 h; stronger effect = lower value. viability, % at 10 µM (by protocol). actives 1.1% (n = 86,000). AID 648;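 active = viability at or below 30%; inactive = viability above 30%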
H69AR inhibit = blocks growth of human H69AR lung tumor cells; H69AR lung tumor viability, ATP luminescence, 72 h; stronger effect = lower value; viability, % at 10 µM; actives 6% (n = 85,000); AID 598;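 active = viability at or below 40%; inactive = viability above 40%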;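 also: multidrug resistant small cell line overexpressing MRP-1 efflux transporter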
HCT116 PTEN-null = PTEN-deleted cell growth suppression. HCT116 PTEN-null viability, CellTiter-Glo, 60 h; stronger effect = lower value. actives 1.2% (n = 140,000). viability, % at 10 µM. AID 827;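 active = viability at or below a set limit, 4 SD under the median of all tested compounds, cut at about 3.7% in these data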;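 also: PTEN knockout HCT116 line with beta catenin targeted HCT116 as companion control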
A number is an active result; - = inactive; . = not tested or not shown. The entries come from a sample that favours hits as a whole.

SMILES	HCT116 bCat-KO	Lung fibro prol	HUVEC prolif 384	H69AR inhibit	HCT116 PTEN-null
Cc1ccc(CNC(=O)C2CCN(S(=O)(=O)N3CCC4(CC3)OCCO4)CC2)cc1	-	.	.	.	-
N=C1S/C(=C\c2ccc(-c3cccc(Cl)c3)o2)C(=O)N1c1nccs1	5.4	.	.	.	2.9
O=Cc1ccc2noc(-c3ccc(Cl)cc3)c2c1	-	-	-	38.5	-
O=C(/C=C/c1ccc(Br)cc1)c1ccc(NC(=O)c2ccco2)cc1	1.8	.	.	.	2.1
Cc1nn(-c2nc3ccccc3[nH]2)c(N)c1-c1ccccc1	-	-	-	20	-
COc1ccc(C2NCCc3c2[nH]c2ccccc32)cc1CSc1nc2ccccc2s1 (centres undefined)	1.4	.	.	.	1.3
Cc1ccc2[nH]c3c(c2c1)CN(C(=O)CN1CCN(c2cccc(C)c2C)CC1)CC3	-	-	-	-	-
CCOC(=O)C1CCCN(C(=O)Cn2sc3nc(C)cc(C)c3c2=O)C1 (centres undefined)	-	-	-	1.1	1.7
CN(C)c1ccc(/C=C/C(O)=C2/C(=O)N(C)C3(C)CC2c2ccccc2O3)cc1 (centres undefined)	-	-	-	21	-
COc1ccccc1Cn1c(=O)c2ccccc2n2c(Sc3ncnc4sccc34)nnc12	-	-	-	1.4	-
CN(C)CCNC(=O)CN1C(=O)COc2ccc(C(C)(C)C)cc21	-	-	-	-	-
CCCC/C(O)=C1\C(=O)CC(C)(C)CC1=Nc1ccccc1OC	-	-	-	33	-
Cc1cc(-c2n[nH]c(=S)n2CC(C)C)cs1	-	.	.	.	-
Cc1ccc(C(=O)CSC2=C(C#N)C(c3ccco3)C3=C(CCCC3=O)N2)cc1 (centres undefined)	-	-	-	18.6	-
O=C(Nc1ccc2oc(-c3ccccc3)nc2c1)c1ccccc1F	-	-	-	-	-
COc1cc(/C=N/O)cc(Br)c1OCc1ccc(Cl)cc1	-	.	.	.	-
CC1=C(C(=O)Nc2ccc([N+](=O)[O-])cc2)C(c2cccc(C(F)(F)F)c2)NC(=S)N1c1ccccc1 (centres undefined)	1.4	.	.	.	1.9
c1ccc(CCn2c(C3CC3)nc3ccccc32)cc1	-	-	-	-	-
CCOC(=O)C1=C(Cc2ccc(OC)cc2)C(=O)c2ccccc2C1=O	-	-	-	1.8	-
O=C(CSc1ccccc1)Nc1ccc(N2CCOCC2)cc1	-	-	-	6.8	-
S=C(Nc1ccc(Cl)c(Cl)c1)NN1CCOCC1	-	.	.	.	-
O=C(c1ccco1)N1c2ccccc2Sc2ccccc21	-	.	.	.	-
CC(C)C(NC(=O)C1CCCCC1)C(=O)NC1=NCCS1 (centres undefined)	-	-	-	-	-
CN(C)c1ccc(/C=N/N2C(=N)N(c3ccccc3)C(=S)C2=Nc2ccccc2)cc1	.	-	-	16	.
CCCCc1ccc(NS(=O)(=O)c2cccs2)cc1	-	-	-	-	-
SMILES	HCT116 bCat-KO	Lung fibro prol	HUVEC prolif 384	H69AR inhibit	HCT116 PTEN-null
CCOc1cc(C(=O)N2CCN(c3ccc(C(C)=O)cc3)CC2)cc(OCC)c1OCC	-	-	-	38	-
CCCCOc1ccc(/C(O)=C2/C(=O)C(=O)N(Cc3cccnc3)C2c2ccncc2)c(C)c1 (centres undefined)	-	.	.	.	-
CCOC(=O)c1[nH]c2ccc(F)cc2c1NC(=O)C(C)N1CCc2cc(OC)c(OC)cc2C1 (centres undefined)	-	-	-	2.4	-
CCCC(=O)OCCNc1cc(SCCC(=O)OC)c2nonc2c1[N+](=O)[O-]	-	.	.	.	-
O=C(/C=C/c1ccc(Br)cc1)c1ccco1	1.0	.	.	.	0.8
CCOc1ccc(NC(=O)C2=C(C)C(=O)OC23CCC(C)CC3)cc1 (centres undefined)	-	-	-	-	-
CCOC(=O)CSC1=NC(=O)/C(=C\c2ccc(Cl)cc2)S1	-	.	.	.	-
CC(CCc1ccccc1)NC(=O)COC(=O)C1CCC(C(C)(C)C)CC1 (centres undefined)	-	.	.	.	-
C[C@@H](NC(=O)c1coc(=O)c(Br)c1)c1ccccc1	-	-	-	3.7	-
COC(=O)CCNS(=O)(=O)c1ccc2ccccc2c1	-	.	.	.	-
CC(C)[C@H](NC(=O)OC(C)(C)C)c1nnc(S(=O)(=O)Cc2c(F)cccc2Cl)o1	.	2.6	-	0.9	.
CCOC(=O)C1=C(Cc2ccc(C)cc2)C(=O)c2ccccc2C1=O	-	-	18	2.0	-
CCCCC(CCC(=O)NNC(=O)Cc1ccccc1)C(=O)O (centres undefined)	-	.	.	.	-
O=c1[nH]c(=O)n(Cc2ccco2)c2c1C(C(F)(F)F)(C(F)(F)F)N=C(CCC1CCCCC1)N2	-	-	-	9.5	-
O=C(Nc1cccc(Cl)c1)Nc1nnc(-c2ccncc2)s1	3.8	.	.	.	3.2
CN1/C(=C/C(=O)c2cccs2)Sc2ccccc21	-	-	-	-	-
CCOC(=O)c1nsnc1NCCSC(=N)N	-	.	.	.	-
O=C(/C=C/c1ccc2c(c1)OCO2)c1ccco1	-	.	.	.	-
Cc1c(C(=O)Nc2cccc(Cl)c2)oc2ccc(S(=O)(=O)N3CCC4(CC3)OCCO4)cc12	-	-	-	13	-
Cc1ccc(-c2nnc(SCC(=O)Nc3ccccc3F)o2)cc1	-	49.2	-	-	-
C1CCC(C(CC2CCCCN2)C2CCCCC2)CC1 (centres undefined)	1.5	1.8	1.6	1.3	2.2
O=C(NCc1ccco1)C1CCN(S(=O)(=O)Cc2ccccc2)CC1	0.7	-	-	-	0.5
COc1cc(C(=O)Nc2cc(-c3nc4cc(C)ccc4o3)ccc2C)cc(OC)c1OC	-	-	-	30.4	-
O=C(N/N=C/c1ccc([N+](=O)[O-])s1)c1cccc(Br)c1	-	2.6	-	38.9	-
Cc1nn(C)cc1/C=N/NC(=O)Cn1nccc1C	-	.	.	.	-
SMILES	HCT116 bCat-KO	Lung fibro prol	HUVEC prolif 384	H69AR inhibit	HCT116 PTEN-null
C/C(=N\NC(=O)c1nonc1N)c1cccs1	-	.	.	.	-
CCc1nnc2n1N=C(c1ccc(-c3ccc(Cl)cc3Cl)o1)CS2	.	-	-	-	.
O=C(O/N=C\c1ccc(N2CCCCC2)c([N+](=O)[O-])c1)c1ccc(Cl)cc1Cl	-	.	.	.	-
CCN(C(=O)c1cc2cc(OC)ccc2oc1=O)c1cccc(C)c1	-	-	-	-	-
CCOc1ccc(NC(=S)N2CCC(C(N)=O)CC2)cc1	-	.	.	.	-
O=c1cc(/C=C/c2cccs2)[nH]c2ccccc12	-	-	-	25	-
Brc1cccc(-c2n[nH]c(-c3ccccc3)n2)c1	-	-	-	40	-
COc1ccc(C2NC(C(=O)O)Cc3c2[nH]c2ccccc32)cc1OC (centres undefined)	-	-	-	-	-
CCN(CC)S(=O)(=O)c1ccc2oc(C(=O)NCC3COc4ccccc4O3)c(C)c2c1 (centres undefined)	-	-	-	31.8	-
O=C1CCC([N+](=O)[O-])C(c2cccc(Cl)c2Cl)N1 (centres undefined)	-	-	-	-	-
CC[C@@H](C)[C@H](NC(=O)OC(C)(C)C)c1nnc(S(=O)(=O)Cc2cc(C)ccc2C)o1	2.8	14	-	0.2	3.8
CCCC1CCC(C(=O)Nn2c(C)nc3ccccc3c2=O)CC1 (centres undefined)	-	-	-	-	-
